In publication PMC4229023 (Biomacromolecules, 2014):

Columns and labels:
[1] = system: 4T1.2 mouse breast cancer cell line; assay: MTT cytotoxicity; type: cell-based; details: 4T1.2 cells
[2] = system: HCT-116 human colon carcinoma cell line; assay: MTT cytotoxicity; type: cell-based; details: HCT-116 cells
[3] = Maximum tolerated dose study; type: in vivo, CD-1 mice
Summary of the method: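 Body weight and survival were checked daily for 2 weeks. MTD was taken as the highest dose causing neither more than 15% body-weight loss nor any death within 2 weeks.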

Plasma pharmacokinetics = type: in vivo; details: 5 mg DOX/kg i.v., female BALB/c mice
PC-3 xenografts = details: cited from earlier work

CC(C)=CCC/C(C)=C/CC/C(C)=C/CSc1ccccc1C(=O)O [FTS, S-trans, trans-farnesylthiosalicylic acid]
cytotoxicity of drug-free carriers and FTS [1]: inhibited the tumor cell growth in a concentration-dependent manner
cytotoxicity of drug-free carriers and FTS [2]: inhibited the tumor cell growth in a concentration-dependent manner

COc1cccc2c1C(=O)c1c(O)c3c(c(O)c1C2=O)C[C@@](O)(C(=O)CO)C[C@@H]3O[C@H]1C[C@H](N)[C@H](O)[C@H](C)O1 [DOX, Doxorubicin]
tolerability ([3]; 10 mg/kg DOX): well tolerated
decrease in the body weight ([3]; 15 mg DOX/kg): > 15%
Animal death ([3]; 15 mg DOX/kg i.v., n = 4, listed as free DOX): death of all treated mice
maximum tolerated dose (MTD) ([3]; DOX dose, single i.v. dose, female CD-1 mice, 2 weeks): ~10 mg/kg
Cmax (Plasma pharmacokinetics): 3590 ng/mL
Vd (Plasma pharmacokinetics): 7.34 L/kg
T1/2 (Plasma pharmacokinetics; noncompartmental): 1.74 h
AUC0-inf (Plasma pharmacokinetics; plasma): 3430 ng·h/mL

CCCCCCCCCCCCCCCCCCN1C(=CC=CC=CC2=[N+](CCCCCCCCCCCCCCCCCC)c3ccccc3C2(C)C)C(C)(C)c2ccccc21.[O-][Cl+3]([O-])([O-])[O-] [free DiD dye, 1,1′-dioctadecyl-3,3,3′,3′-tetramethylindodicarbocyanine perchlorate]
tumor accumulation (NIRF imaging) (PC-3 xenografts): No obvious tumor accumulation
